{
  "source": "ChEMBL document CHEMBL4196032",
  "about": "“Conformational mimetics of the α-methyl chalcone TUB091 binding tubulin: Design, synthesis and antiproliferative activity” (Eur J Med Chem, 2018)",
  "key": {"HMEC-1 [1]": {"test_system": "HMEC-1", "assay": "Antiproliferative activity against human HMEC1 cells after 4 days by coulter counting method", "type": "cell-based", "settings": "HMEC-1, 96 h", "outline": "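HMEC-1 seeded at 20,000 cells/well; 5-fold compound dilutions added after 24 h; 4 days proliferation, trypsinized, Coulter counted.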"}, "CCRF-CEM [2]": {"test_system": "CCRF-CEM", "assay": "Antiproliferative activity against human CEM cells after 96 hrs by coulter counting method", "type": "functional, cell-based", "outline": "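Suspension cells (CEM, L1210) seeded at 60,000 cells/well together with graded compound concentrations; grown 96 h, then counted by Coulter counter.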"}, "L1210": {"test_system": "L1210", "assay": "Antiproliferative activity against mouse L1210 cells after 96 hrs by coulter counting method", "type": "functional, cell-based", "settings": "L1210, 96 h", "outline": "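Suspension cells (CEM, L1210) seeded at 60,000 cells/well together with graded compound concentrations; grown 96 h, then counted by Coulter counter. IC50 = concentration reducing cell proliferation by 50%.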"}, "HeLa [3]": {"test_system": "HeLa", "assay": "Antiproliferative activity against human HeLa cells after 3 days by coulter counting method", "type": "functional, cell-based", "settings": "72 h", "outline": "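HeLa seeded at 10,000 cells/well; various compound concentrations added 24 h later; after 3 days incubation cells trypsinized and counted by Coulter counter.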"}, "Bos taurus [4]": {"organism": "Bos taurus", "assay": "Inhibition of calf brain tubulin polymerization at 30 uM measured for 6000 secs by spectrophotometric method", "outline": "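Calf brain tubulin, gel-filtered into GAB buffer (10 mM sodium phosphate, 1 mM EGTA, 25% glycerol, 0.1 mM GTP, pH 7.0) at 25 µM, degassed; compound at 30 µM. Assembly at 37 °C followed by absorbance at 350 nm up to 6000 s; DMSO and podophyllotoxin controls; normalized absorbance.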"}, "Bos taurus [5]": {"organism": "Bos taurus", "assay": "Inhibition of R-PT binding to calf brain tubulin after 30 mins by fluorescence assay", "outline": "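Competition assay: 0.2 µM R-PT premixed with 0.2 µM calf brain tubulin in GAB buffer, ligand at 0–70 µM; 30 min at 25 °C, fluorescence read at 456 nm (ex 374 nm). Binding constants derived from competition data; racemates tested.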"}, "Tubulin (Homo sapiens)": {"target": "Tubulin (Homo sapiens) (UniProt P68371+Q9H4B7+P0DPH7+P68366+Q13509+Q71U36+P04350+Q3ZCM7+P07437+P68363+Q9BQE3+Q6PEY2+Q13885+Q9BVA1+Q9BUF5)", "assay": "Inhibition of tubulin polymerization in human HeLa cells assessed as reduction in mitotic spindle formation by measuring aberrant multipolar spindle formation at 0.1 to 0.3 uM after 24 hrs by Hoechst 33342 staining based immunofluorescence microscopic method", "type": "cell-based", "outline": "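HeLa seeded overnight on poly-L-lysine-coated slides, treated 24 h with compound or 0.1% DMSO. Fixed, permeabilized, stained with anti-β-tubulin (2 µg/ml) then Alexa Fluor 555 anti-mouse (4 µg/ml); nuclei with Hoechst 33342 (2 µg/ml); spindles imaged by fluorescence microscopy.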"}, "HeLa [6]": {"test_system": "HeLa", "assay": "Cell cycle arrest in human HeLa cells assessed as accumulation at G2/M phase at 0.1 uM after 24 hrs by propidium iodide staining based flow cytometry", "type": "functional", "outline": "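HeLa in DMEM + 10% FBS, 125,000 cells/well; compound added after 24 h for 24 h. DNA stained with propidium iodide kit, analysed by flow cytometry within 3 h; debris/clumps gated out; sub-G1, G1, S, G2/M percentages from region markers.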"}, "CCRF-CEM [7]": {"test_system": "CCRF-CEM", "assay": "Antiproliferative activity against human CEM cells", "type": "functional, cell-based", "outline": "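Suspension cells seeded at 60,000 cells/well in 96-well plates together with a range of compound concentrations. Grown 96 h, then counted by Coulter counter. IC50 taken as the concentration reducing proliferation by 50%.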"}, "HMEC-1 [8]": {"test_system": "HMEC-1", "assay": "Antiproliferative activity against human HMEC1 cells", "type": "cell-based", "outline": "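HMEC-1 microvascular endothelial cells plated at 20,000 cells/well in 48-well plates. 5-fold dilutions added after 24 h, then 4 days of growth. Cells trypsinized and counted by Coulter counter. IC50 is the concentration halving proliferation.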"}, "HeLa [9]": {"test_system": "HeLa", "assay": "Antiproliferative activity against human HeLa cells", "type": "functional, cell-based", "outline": "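Cervical carcinoma cells plated at 10,000 cells/well in 48-well plates. Varied concentrations added after 24 h, then 3 days of incubation. Cells trypsinized and Coulter-counted. IC50 is the concentration giving 50% reduction of proliferation.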"}},
  "note": "The source made the active and inactive calls. The rule behind the calls is not given here.",
  "data": [
    {"smiles": "COc1cc2c(cc1N)CC(C(=O)c1ccc(OC)c(OC)c1OC)CC2", "note": "(racemic)", "values": [
      {"measurement": "IC50", "setting": "HMEC-1 [1]", "value": 1300, "unit": "nM"},
      {"measurement": "IC50", "setting": "CCRF-CEM [2]", "value": 480, "unit": "nM"},
      {"measurement": "IC50", "setting": "L1210", "value": 860, "unit": "nM"},
      {"measurement": "IC50", "setting": "HeLa [3]", "value": 740, "unit": "nM"}
    ]},
    {"smiles": "COc1ccc2c(c1N)CCC(C(=O)c1ccc(OC)c(OC)c1OC)C2", "note": "(racemic)", "values": [
      {"measurement": "IC50", "setting": "HMEC-1 [1]", "value": 47, "unit": "nM"},
      {"measurement": "inhibition", "setting": "Bos taurus [4]", "value": "Active"},
      {"measurement": "IC50", "setting": "CCRF-CEM [2]", "value": 22, "unit": "nM"},
      {"measurement": "Kb", "setting": "Bos taurus [5]", "value": 2.4, "unit": "×10⁶ /M"},
      {"measurement": "IC50", "setting": "L1210", "value": 27, "unit": "nM"},
      {"measurement": "IC50", "setting": "HeLa [3]", "value": 30, "unit": "nM"},
      {"measurement": "inhibition", "setting": "Tubulin (Homo sapiens)", "value": "Active"},
      {"measurement": "Activity", "setting": "HeLa [6]", "value": "Active"}
    ]},
    {"smiles": "COc1cc([C@@H]2c3cc4c(cc3[C@H](O)[C@H]3COC(=O)[C@H]23)OCO4)cc(OC)c1OC", "values": [
      {"measurement": "inhibition", "setting": "Bos taurus [4]", "value": "Active"}
    ]},
    {"smiles": "COc1ccc2c(c1)CCC(C(=O)c1ccc(OC)c(OC)c1OC)C2", "note": "(racemic)", "values": [
      {"measurement": "IC50", "setting": "HMEC-1 [1]", "value": 1200, "unit": "nM"},
      {"measurement": "inhibition", "setting": "Bos taurus [4]", "value": "Active"},
      {"measurement": "IC50", "setting": "CCRF-CEM [2]", "value": 170, "unit": "nM"},
      {"measurement": "IC50", "setting": "L1210", "value": 240, "unit": "nM"},
      {"measurement": "IC50", "setting": "HeLa [3]", "value": 400, "unit": "nM"}
    ]},
    {"smiles": "COc1ccc2c(c1)CCC(C(=O)c1ccc(OC)c3c1OCO3)C2", "note": "(racemic)", "values": [
      {"measurement": "IC50", "setting": "HMEC-1 [1]", "value": 38000, "unit": "nM"},
      {"measurement": "IC50", "setting": "CCRF-CEM [2]", "value": 39000, "unit": "nM"},
      {"measurement": "IC50", "setting": "L1210", "value": 160000, "unit": "nM"},
      {"measurement": "IC50", "setting": "HeLa [3]", "value": 88000, "unit": "nM"}
    ]},
    {"smiles": "COc1ccc2c(c1)CCC(C(=O)c1ccc(OC)c(OC)c1O)C2", "note": "(racemic)", "values": [
      {"measurement": "IC50", "setting": "HMEC-1 [1]", "value": "≥ 250000", "unit": "nM"},
      {"measurement": "IC50", "setting": "CCRF-CEM [2]", "value": 38000, "unit": "nM"},
      {"measurement": "IC50", "setting": "L1210", "value": 75000, "unit": "nM"},
      {"measurement": "IC50", "setting": "HeLa [3]", "value": 40000, "unit": "nM"}
    ]},
    {"smiles": "COc1ccc(C(=O)C2CCc3c(ccc(OC)c3[N+](=O)[O-])C2)c(OC)c1OC", "note": "(racemic)", "values": [
      {"measurement": "IC50", "setting": "HMEC-1 [1]", "value": 5300, "unit": "nM"},
      {"measurement": "inhibition", "setting": "Bos taurus [4]", "value": "Active"},
      {"measurement": "IC50", "setting": "CCRF-CEM [2]", "value": 860, "unit": "nM"},
      {"measurement": "IC50", "setting": "L1210", "value": 4200, "unit": "nM"},
      {"measurement": "IC50", "setting": "HeLa [3]", "value": 810, "unit": "nM"}
    ]},
    {"smiles": "COc1cc2c(cc1[N+](=O)[O-])CC(C(=O)c1ccc(OC)c(OC)c1OC)CC2", "note": "(racemic)", "values": [
      {"measurement": "IC50", "setting": "HMEC-1 [1]", "value": 199000, "unit": "nM"},
      {"measurement": "IC50", "setting": "CCRF-CEM [2]", "value": "> 250000", "unit": "nM"},
      {"measurement": "IC50", "setting": "L1210", "value": "> 250000", "unit": "nM"},
      {"measurement": "IC50", "setting": "HeLa [3]", "value": "> 250000", "unit": "nM"}
    ]},
    {"smiles": "COc1ccc2c(c1)CCC(C(=O)c1ccc(OC)c(OC)c1)C2", "note": "(racemic)", "values": [
      {"measurement": "IC50", "setting": "HMEC-1 [1]", "value": "> 250000", "unit": "nM"},
      {"measurement": "inhibition", "setting": "Bos taurus [4]", "value": "inactive"},
      {"measurement": "IC50", "setting": "CCRF-CEM [2]", "value": 221000, "unit": "nM"},
      {"measurement": "IC50", "setting": "L1210", "value": "> 250000", "unit": "nM"},
      {"measurement": "IC50", "setting": "HeLa [3]", "value": "> 250000", "unit": "nM"}
    ]},
    {"smiles": "COc1ccc(/C=C\\c2cc(OC)c(OC)c(OC)c2)cc1OP(=O)(O)O", "note": "[FOSBRETABULIN DISODIUM]", "values": [
      {"measurement": "IC50", "setting": "HMEC-1 [1]", "value": 2.9, "unit": "nM"},
      {"measurement": "IC50", "setting": "CCRF-CEM [2]", "value": 11, "unit": "nM"},
      {"measurement": "IC50", "setting": "L1210", "value": 2.1, "unit": "nM"},
      {"measurement": "IC50", "setting": "HeLa [3]", "value": 13, "unit": "nM"}
    ]},
    {"smiles": "COc1ccc(/C=C(\\C)C(=O)c2cc(OC)c3c(c2)OCO3)cc1N", "values": [
      {"measurement": "IC50", "setting": "CCRF-CEM [7]", "value": 1, "unit": "nM"},
      {"measurement": "inhibition", "setting": "Bos taurus [4]", "value": "Active"},
      {"measurement": "IC50", "setting": "L1210", "value": 1, "unit": "nM"},
      {"measurement": "IC50", "setting": "HMEC-1 [8]", "value": 2.3, "unit": "nM"},
      {"measurement": "IC50", "setting": "HeLa [9]", "value": 3.9, "unit": "nM"}
    ]},
    {"smiles": "COc1ccc(C(=O)C2CCc3c(ccc(OC)c3N)C2)cc1OC", "note": "(racemic)", "values": [
      {"measurement": "IC50", "setting": "HMEC-1 [1]", "value": 122000, "unit": "nM"},
      {"measurement": "IC50", "setting": "CCRF-CEM [2]", "value": 6300, "unit": "nM"},
      {"measurement": "IC50", "setting": "L1210", "value": 52000, "unit": "nM"},
      {"measurement": "IC50", "setting": "HeLa [3]", "value": 23000, "unit": "nM"}
    ]}
  ]
}
